Measured values from ChEMBL document CHEMBL4673193, “Investigation of thiazolyl-benzothiophenamides as potential agents for African sleeping sickness” (RSC Med Chem, 2020).

Columns and labels:
[1] = system: Trypanosoma brucei brucei; experiment: Antitrypanosomal activity against Trypanosoma brucei brucei 427 assessed as parasite growth inhibition at 83.3 uM incubated for 48 hrs by resazurin dye based assay relative to control; format: functional; set-up: scale not given: the % may be the effect or the level left
[2] = system: HEK293; experiment: Cytotoxicity against human HEK293 cells assessed as reduction in cell viability at 83.3 uM incubated for 48 hrs by resazurin dye based assay relative to control; details: hek293, 48 h
[3] = Selectivity index, ratio of IC50 for rat L6 cells to IC50 for antitrypanosomal activity against bloodstream form of Trypanosoma brucei rhodesiense STIB900; format: toxicity; details: read-out: Ratio IC50
[4] = system: L6; experiment: Cytotoxicity against rat L6 cells assessed as reduction in cell viability after 70 hrs by Alamar blue dye-based fluorometric analysis; details: L6, 70 h
Procedure, shortened: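 Rat skeletal myoblast L6 cells, 4000 per well in RPMI 1640 with L-glutamine and 10% FBS. Eleven 3-fold dilutions from 100 to 0.002 μg/mL, 70 h. Wells checked by microscope, then Alamar Blue added for 2 h. Fluorescence read at 536/588 nm; IC50 by linear and 4-parameter logistic regression of dose-inhibition curves.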

[5] = Selectivity index, ratio of IC50 for human HEK293 cells to IC50 for antitrypanosomal activity against Trypanosoma brucei brucei 427; format: toxicity; details: read-out: Ratio IC50
[6] = system: Trypanosoma brucei brucei; experiment: Antitrypanosomal activity against Trypanosoma brucei brucei 427 assessed as parasite growth inhibition incubated for 48 hrs by resazurin dye based assay; format: functional, organism-based
Procedure, shortened: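 Log-phase T. b. brucei 427 at 1200 parasites/mL in HMI-9 with 10% FCS, preincubated 24 h at 37 °C/5% CO₂. Serial dilutions made in DMEM, final 83.34 to 0.04 μM, 48 h exposure. 0.49 mM resazurin solution added, then 2 h at 37 °C plus 22 h at room temperature. Fluorescence read at ex 535/em 590 nm; IC50 from concentration curves.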

[7] = system: Trypanosoma brucei rhodesiense; experiment: Antitrypanosomal activity against bloodstream form of Trypanosoma brucei rhodesiense STIB900 incubated for 70 hrs by Alamar blue dye-based fluorometric analysis; format: functional, organism-based; details: STIB900, 70 h
[8] = system: HEK293; experiment: Cytotoxicity against human HEK293 cells assessed as reduction in cell viability at 41.7 uM incubated for 48 hrs by resazurin dye based assay relative to control; details: hek293, 48 h
[9] = system: HEK293; experiment: Cytotoxicity against human HEK293 cells assessed as reduction in cell viability incubated for 48 hrs by resazurin dye based assay
Procedure, shortened: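 HEK293 cells at 7.27×10⁴ cells/mL in DMEM with 10% FCS, preincubated 24 h at 37 °C/5% CO₂. Compounds serially diluted in DMEM, final 83.34 to 0.04 μM, 48 h. 0.49 mM resazurin solution in medium added, then 2 h at 37 °C plus 22 h at room temperature. Fluorescence read at 535/590 nm; IC50 calculated.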

[10] = system: HEK293; experiment: Cytotoxicity against human HEK293 cells assessed as reduction in cell viability at 79.4 uM incubated for 48 hrs by resazurin dye based assay relative to control; details: hek293, 48 h
[11] = system: Trypanosoma brucei brucei; experiment: Antitrypanosomal activity against Trypanosoma brucei brucei 427 assessed as parasite growth inhibition at 79.4 uM incubated for 48 hrs by resazurin dye based assay relative to control; format: functional; set-up: scale not given: the % may be the effect or the level left
[12] = system: Trypanosoma brucei brucei; experiment: Antitrypanosomal activity against Trypanosoma brucei brucei 427 assessed as parasite growth inhibition at 41.7 uM incubated for 48 hrs by resazurin dye based assay relative to control; format: functional; set-up: scale not given: the % may be the effect or the level left
[13] = Selectivity index, ratio of IC50 for antitrypanosomal activity against bloodstream form of Trypanosoma brucei rhodesiense STIB900 to IC50 for antitrypanosomal activity against Trypanosoma brucei brucei 427; format: functional
[14] = Trypanosoma brucei, 427, 48 h, read-out: IC50
[15] = Homo sapiens, HEK293, 48 h, read-out: IC50

**Q.** What does the source list for O=C(Nc1nc2ccccc2s1)c1sc2ccccc2c1Cl?
**A.** Activity [1]: <50%; Activity [2]: < 50%

**Q.** With CC1(C)CC(=O)c2sc(NC(=O)c3sc4c(Br)cccc4c3Cl)nc2C1 as the compound, how does the selectivity ratio [3] read?
**A.** 4

**Q.** And the IC50 [4]?
**A.** 25.2 µM

**Q.** And the selectivity ratio [5]?
**A.** > 130

**Q.** What about the IC50 [6, 14] of the same compound?
**A.** 0.32 µM

**Q.** And the IC50 [7]?
**A.** 7.13 µM

**Q.** What about the Activity [8] of the same compound?
**A.** < 50%

**Q.** What does the source list for COc1cccc2cc(C(=O)Nc3nc4c(s3)C(=O)CC(C)(C)C4)sc12?
**A.** selectivity ratio [3]: 6; IC50 ([9]; hek293): Nd(Insoluble); IC50 [4]: 54.5 µM; IC50 [6]: Nd(Insoluble); IC50 [7]: 8.68 µM

**Q.** Which IC50 [7] does the source give for Nc1nc(N)nc(Nc2ccc([As]3SCC(CO)S3)cc2)n1 (stereo unspecified) [MELARSOPROL] here?
**A.** 0.014 µM

**Q.** With Cc1ccc2c(Cl)c(C(=O)Nc3nc4c(s3)C(=O)CC(C)(C)C4)sc2c1 as the compound, how does the selectivity ratio [5] read?
**A.** > 37

**Q.** And the IC50 [6, 14]?
**A.** 2.27 µM

**Q.** What about the Activity [2] of the same compound?
**A.** < 50%

**Q.** With CC1(C)CC(=O)c2sc(NC(=O)c3sc4ccccc4c3-c3ccc(C(F)(F)F)cc3)nc2C1 as the compound, how does the Activity [1] read?
**A.** <50%

**Q.** And the Activity [2]?
**A.** < 50%

**Q.** Which selectivity ratio [5] does the source give for Cc1ccc2c(Cl)c(C(=O)Nc3nc4c(s3)C(=O)CCC4)sc2c1 here?
**A.** > 11

**Q.** What about the IC50 [6, 14] of the same compound?
**A.** 7.77 µM

**Q.** What about the Activity [2] of the same compound?
**A.** < 50%

**Q.** Which results are given for O=C(Nc1nc2c(s1)C(=O)CCC2)c1cc2ccccc2s1?
**A.** Activity [10]: < 50%; Activity [11]: 97%

**Q.** Which Activity [1] does the source give for O=C(Nc1nccs1)c1sc2ccccc2c1Cl here?
**A.** 96%

**Q.** What about the Activity [2] of the same compound?
**A.** < 50%

**Q.** What does the source list for CC1(C)CC(=O)c2sc(NC(=O)c3sc4ccccc4c3-c3cccc4ccccc34)nc2C1?
**A.** Activity [1]: 100%; Activity [2]: 52%

**Q.** Which results are given for O=C1CCCc2nc(NC(=O)c3sc4ccccc4c3-c3cccc4ccccc34)sc21?
**A.** IC50 [9, 15]: 4.63 µM; selectivity ratio [5]: 1; IC50 [6, 14]: 6.38 µM

**Q.** Which results are given for COc1ccc(-c2c(C(=O)Nc3nc4c(s3)C(=O)CC(C)(C)C4)sc3ccccc23)cc1?
**A.** selectivity ratio [5]: > 29; IC50 [6, 14]: 2.91 µM; Activity [2]: < 50%

**Q.** For CC1(C)CC(=O)c2sc(NC(=O)c3sc4cc(Br)ccc4c3Cl)nc2C1, which Activity [10] is on record?
**A.** < 50%

**Q.** And the selectivity ratio [5]?
**A.** > 12

**Q.** What about the IC50 [6, 14] of the same compound?
**A.** 6.53 µM

**Q.** What does the source list for CC1(C)CC(=O)c2sc(NC(=O)c3cccs3)nc2C1?
**A.** Activity [10]: < 50%; Activity [11]: 90%

**Q.** Which Activity [1] does the source give for O=C1CCCc2nc(NC(=O)c3sc4ccccc4c3-c3ccccc3)sc21 here?
**A.** 77%

**Q.** What about the Activity [2] of the same compound?
**A.** < 50%

**Q.** With O=C1CCCc2nc(NC(=O)c3sc4cc(Br)ccc4c3Cl)sc21 as the compound, how does the Activity [10] read?
**A.** < 50%

**Q.** And the Activity [11]?
**A.** 78%

**Q.** Which selectivity ratio [5] does the source give for COc1cccc(-c2c(C(=O)Nc3nc4c(s3)C(=O)CCC4)sc3ccccc23)c1 here?
**A.** > 9

**Q.** And the IC50 [6, 14]?
**A.** 9.39 µM

**Q.** What about the Activity [2] of the same compound?
**A.** 88%

**Q.** What does the source list for COc1ccc(-c2c(C(=O)Nc3nc4c(s3)C(=O)CCC4)sc3ccccc23)cc1?
**A.** selectivity ratio [5]: > 12; IC50 [6, 14]: 7.23 µM; Activity [2]: 88%

**Q.** Which selectivity ratio [5] does the source give for COc1ccc2sc(C(=O)Nc3nc4c(s3)C(=O)CC(C)(C)C4)c(Cl)c2c1 here?
**A.** > 14

**Q.** What about the IC50 [6, 14] of the same compound?
**A.** 5.86 µM

**Q.** What about the Activity [2] of the same compound?
**A.** < 50%

**Q.** Which Activity [2] does the source give for O=C1CCCc2nc(NC(=O)c3sc4ccccc4c3-c3ccc(C(F)(F)F)cc3)sc21 here?
**A.** 59%

**Q.** And the Activity [12]?
**A.** 97%

**Q.** With CC1(C)CC(=O)c2sc(NC(=O)c3nc4ccccc4s3)nc2C1 as the compound, how does the selectivity ratio [3] read?
**A.** 3

**Q.** What about the Activity [10] of the same compound?
**A.** < 50%

**Q.** What about the IC50 [4] of the same compound?
**A.** 30.4 µM

**Q.** What about the selectivity ratio [5] of the same compound?
**A.** > 56

**Q.** What about the IC50 [6, 14] of the same compound?
**A.** 1.41 µM

**Q.** What about the IC50 [7] of the same compound?
**A.** 10.6 µM

**Q.** With COc1cc([C@@H]2c3cc4c(cc3[C@H](O)[C@H]3COC(=O)[C@H]23)OCO4)cc(OC)c1OC [PODOFILOX] as the compound, how does the IC50 [4] read?
**A.** 0.011 µM

**Q.** Which results are given for O=C(Nc1nc2c(s1)CCCC2)c1sc2ccccc2c1Cl?
**A.** Activity [1]: 89%; Activity [2]: < 50%

**Q.** Which results are given for CC1(C)CC(=O)c2sc(NC(=O)c3cc4ccccc4s3)nc2C1?
**A.** selectivity ratio [3]: 13; Activity [10]: < 50%; IC50 [4]: 65.4 µM; selectivity ratio [5]: > 106; IC50 [6, 14]: 0.75 µM; IC50 [7]: 5.04 µM

**Q.** What does the source list for CC1(C)CC(=O)c2sc(NC(=O)c3sc4ccccc4c3Cl)nc2C1?
**A.** IC50 [9, 15]: 10.4 µM; selectivity ratio [5]: 14; IC50 [6, 14]: 0.73 µM

**Q.** Which results are given for O=C1CCCc2nc(NC(=O)c3sc4ccccc4c3Cl)sc21?
**A.** selectivity ratio [3]: 3; IC50 [4]: 24.9 µM; selectivity ratio [5]: > 48; Ratio IC50 [13]: 4; IC50 [6, 14]: 2.5 µM; IC50 [7]: 8.96 µM; Activity [2]: < 50%

**Q.** What does the source list for N=C(N)c1ccc(OCCCCCOc2ccc(C(=N)N)cc2)cc1 [PENTAMIDINE]?
**A.** selectivity ratio [5]: 307; IC50 [6, 14]: 0.00213 µM

**Q.** Which Activity [8] does the source give for CC1(C)CC(=O)c2sc(NC(=O)c3sc4ccccc4c3-c3ccccc3)nc2C1 here?
**A.** < 50%

**Q.** What about the Activity [12] of the same compound?
**A.** 93%

**Q.** Which results are given for CC1(C)CC(=O)c2sc(NC(=O)c3cc4cccc(-c5ccccc5)c4s3)nc2C1?
**A.** Activity [10]: < 50%; selectivity ratio [5]: > 28; IC50 [6, 14]: 2.79 µM

**Q.** For C=CCN(C(=O)c1sc2ccccc2c1Cl)c1nc2c(s1)C(=O)CCC2, which Activity [1] is on record?
**A.** <50%

**Q.** And the Activity [2]?
**A.** < 50%

**Q.** With COc1cccc(-c2c(C(=O)Nc3nc4c(s3)C(=O)CC(C)(C)C4)sc3ccccc23)c1 as the compound, how does the selectivity ratio [5] read?
**A.** > 38

**Q.** What about the IC50 [6, 14] of the same compound?
**A.** 2.21 µM

**Q.** And the Activity [2]?
**A.** < 50%
